Source: ChEMBL document CHEMBL1148452, “Fluoroartemisinin: trifluoromethyl analogues of artemether and artesunate” (J Med Chem, 2004)
“And” between values parts separate entries of the source, which are not always exact repeats. Equal entries are not always repeated.

Tests used:
Mus musculus [1] = assay: (§1) Percentage uM/kg); assay type: functional; design: concentration or dose not given beside the values
Summary of the method: (§2)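 Female ICR (CD-1) mice (18–20 g) infected with P. berghei NK 173, following Peters' 4-day test. Dosing was intraperitoneal for 4 days, with four to five mice per group. Parasitemia was counted and inhibition calculated against infected untreated controls. Survey dose 35.5 μmol/kg. ED50/ED90 came from doses of 0.5–10 mg/kg, with parasitemia read on day 4.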

Plasmodium falciparum = assay: In vitro antimalarial activity against Plasmodium falciparum FCB1; assay type: functional, organism-based
Summary of the method: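 P. falciparum FCB1 (chloroquine-resistant) cultured continuously in human erythrocytes. Ring-synchronized cultures at 1% parasitemia and 1% final hematocrit were exposed to serial dilutions, with methanol or DMSO ≤0.1%. Cultures received [3H]-hypoxanthine and were incubated 48 h at 37 °C. Incorporated radioactivity was compared with drug-free controls, and IC50 was taken by nonlinear regression of log(dose)-response. Mean of three experiments.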

Mus musculus [2] = assay: as §1; assay type: functional; summary of the method: as §2
Mus musculus [3] = assay: as §1; assay type: functional; summary of the method: as §2; remark: listed apart in the source
Mus musculus [4] = assay: as §1; assay type: functional; summary of the method: as §2; remark: listed apart in the source
[5] = Plasmatic Half-life after intravenous administration to rat; assay type: ADME, organism-based; conditions: plasma
Mus musculus [6] = assay: as §1; assay type: functional; summary of the method: as §2; remark: listed apart in the source
[7] = Half-life at pH 1; assay type: ADME; conditions: buffer
Mus musculus [8] = assay: (§3) In vivo antimalarial activity against Plasmodium berghei NK173 infected mice (Mus musculus) administered intraperitoneal. at the end of 4 day; assay type: functional; conditions: ip, 96 h; summary of the method: as §2
Mus musculus [9] = assay: In vivo antimalarial activity against Plasmodium berghei NK 173 infected mice (Mus musculus) administered i.p. at the end of 4 day; assay type: functional; summary of the method: as §2
Mus musculus [10] = assay: as §1; assay type: functional; summary of the method: as §2; remark: listed apart in the source
Mus musculus [11] = assay: In vivo antimalarial activity against Plasmodium berghei NK173 infected mice (Mus musculus) administered intraperitoneally. at the end of 4 day; assay type: functional; conditions: ip, 96 h
Summary of the method: (§4)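 Female ICR (CD-1) mice (18–20 g), 4–5 per group, infected with P. berghei NK 173 and dosed intraperitoneally for 4 days at 0.5 to 10 mg/kg (Peters protocol). Parasitemia was counted at day 4, and inhibition was calculated against infected untreated controls. ED50 and ED90 were derived from these counts.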

Mus musculus [12] = assay: as §3; assay type: functional; summary of the method: as §4
[13] = Mus musculus, ip, 96 h, read-out: ED90

SMILES | Parasitemia (Mus musculus [1]) [%] | IC50 (Plasmodium falciparum) [nM] | Parasitemia (Mus musculus [2]) [%] | Parasitemia (Mus musculus [3]) [%] | Parasitemia (Mus musculus [4]) [%] | half-life [5] [h] | Parasitemia (Mus musculus [6]) [%] | half-life [7] [h] | ED50 (Mus musculus [8]) | ED90 (Mus musculus [9]) [µM/kg] | ED90 (Mus musculus [9]; [13]) [mg/kg] | Parasitemia (Mus musculus [10]) [%] | ED50 (Mus musculus [11]) | ED90 (Mus musculus [12]) [µM/kg] | ED90 (Mus musculus [12]; [13]) [mg/kg]
C[C@@H]1CC[C@H]2[C@@H](C)[C@](OCC(=O)O)(C(F)(F)F)OC3O[C@]4(C)CC[C@@H]1[C@]32OO4 (some centres undefined) | 47.5 | 30.4 |  |  |  |  |  |  |  |  |  |  |  |  | 
C[C@@H]1CCC2[C@@H](C)[C@](OO)(C(F)(F)F)OC3O[C@]4(C)CCC1[C@]32OO4 (some centres undefined) | 5.5 | 13.2 | 41.7 | 36.8 | 28.3 |  |  |  |  |  |  |  |  |  | 
C[C@@H]1CC[C@H]2[C@@H](C)[C@](O)(C(F)(F)F)O[C@@H]3O[C@]4(C)CC[C@@H]1[C@]32OO4 | 4 | 9.4 |  |  | 10.7 | 1.43 | 22.1 |  |  |  |  |  |  |  | 
C[C@@H]1CCC2[C@@H](C)[C@](OCC(F)(F)F)(C(F)(F)F)OC3O[C@]4(C)CCC1[C@]32OO4 (some centres undefined) | 0 | 8.3 |  |  | 0 |  |  | 215 |  |  |  |  |  |  | 
CO[C@@]1(C(F)(F)F)OC2O[C@]3(C)CCC4[C@H](C)CCC([C@H]1C)[C@@]24OO3 (some centres undefined) | 0 | 0.8 |  |  | 0 |  | 0 | 660 | 1.25 mg/kg and 3.4 µmol/kg | 17.5 | 6.4 | 0 |  |  | 
C[C@@H]1CC[C@H]2[C@@H](C)[C@](OCC=O)(C(F)(F)F)OC3O[C@]4(C)CC[C@@H]1[C@]32OO4 (some centres undefined) | 0.2 | 21.4 | 26.8 | 46.8 | 7.8 |  |  |  |  |  |  | 29.6 |  |  | 
CCO[C@@]1(C(F)(F)F)OC2O[C@]3(C)CCC4[C@H](C)CCC([C@H]1C)[C@@]24OO3 (some centres undefined) | 0 | 3.3 |  |  | 0 |  | 0 | 500 |  |  |  | 3.8 |  |  | 
C[C@@H]1CCC2[C@@H](C)[C@@H](O)OC3O[C@]4(C)CCC1[C@]32OO4 (some centres undefined) |  |  |  |  |  | 0.438 |  |  |  |  |  |  |  |  | 
COC1O[C@@H]2O[C@]3(C)CCC4[C@H](C)CCC([C@H]1C)[C@]42OO3 (some centres undefined) | 2.2 | 3.5 | 39.2 | 48.1 | 5.5 |  |  |  |  |  |  |  | 2.5 mg/kg and 8.4 µmol/kg | 28.5 | 8.5
C[C@@H]1CC[C@H]2[C@@H](C)[C@](OCC(O)CO)(C(F)(F)F)OC3O[C@]4(C)CC[C@@H]1[C@]32OO4 (some centres undefined) | 2.1 | 0.9 | 28.8 |  | 12.1 |  | 46.3 |  |  |  |  |  |  |  | 
C[C@@H]1CC[C@H]2[C@@H](C)[C@](OCc3ccc(C(=O)[O-])cc3)(C(F)(F)F)OC3O[C@]4(C)CC[C@@H]1[C@]32OO4.[Na+] (some centres undefined) | 25.9 | 10.6 | 34.9 | 25.6 | 26.8 |  |  | 680 |  |  |  |  |  |  | 
COc1ccc(N[C@@]2(C(F)(F)F)OC3O[C@]4(C)CCC5[C@H](C)CCC([C@H]2C)[C@@]35OO4)cc1 (some centres undefined) | 0 | 12.3 | 0.1 | 8.1 | 0 |  |  | 30 |  |  |  | 0 |  |  | 
